Source: ChEMBL document CHEMBL5329147, “Synthesis of tryptanthrin appended dispiropyrrolidine oxindoles and their antibacterial evaluation” (RSC Med Chem, 2023)
Values after ≈ are worked out from the molar mass of the structure shown.

Experiments:
Staphylococcus aureus [1] = assay: Bactericidal activity against Staphylococcus aureus ATCC 29213 assessed as reduction in bacterial load at 10 times of MIC incubated for 24 hrs by time kill analysis; type: functional
How it was run: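 Time-kill assay. ~10^6 CFU/mL in MHBII was exposed to 1X and 10X MIC, 37 °C with shaking for 24 h. Samples were taken at 0, 1, 6 and 24 h, serially diluted in PBS, plated on MHA and incubated 37 °C 18–20 h. Colonies were counted as CFU/mL survivors. Three repeats in duplicate; mean plotted.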

Pseudomonas aeruginosa = assay: Antibacterial activity against Pseudomonas aeruginosa ATCC 27853 assessed as bacterial growth inhibition incubated for 18 to 24 hrs by broth microdilution method; type: functional; settings: time 18-24 hrs
How it was run: (§1)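 CLSI broth microdilution. Overnight starter cultures (single colony, MHBII, 37 °C, shaking 18–24 h) were diluted by OD600 to 10^6 CFU/mL in MHBII. Two-fold dilutions from […] were made from 10 mg/mL DMSO stocks, then incubated 37 °C for 18-24 h. The MIC was the lowest concentration with no visible growth. Three independent runs, duplicate samples.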

Staphylococcus aureus [2] = assay: Antibacterial activity against vancomycin resistant Staphylococcus aureus […] 12 assessed as bacterial growth inhibition incubated for 18 to 24 hrs by broth microdilution method; type: functional; settings: time 18-24 hrs
How it was run: (§2)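 CLSI broth microdilution in MHBII; overnight starter cultures (single MHA colony, 37 °C, shaking) adjusted by OD600 to 10^6 CFU/mL. Compounds from DMSO stocks (10 mg/mL), two-fold series 64–0.5 mg/L. Incubation 37 °C, 18-24 h. MIC = lowest concentration with no visible growth. Three independent determinations, each in duplicate.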

Staphylococcus aureus [3] = assay: Synergistic antibacterial activity against Staphylococcus aureus ATCC 29213 assessed as fractional inhibitory concentration index incubated for 24 hrs in the presence of daptomycin by checkerboard assay; type: functional
How it was run: (§3)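 Checkerboard in 96-well plates. The test agent was diluted two-fold along one axis and the partner antibiotic two-fold along the other, with ~10^5 CFU/mL inoculum, 37 °C for 24 h. ΣFIC = FIC A + FIC B, each FIC being the MIC in combination divided by the MIC alone.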

Staphylococcus aureus [4] = assay: Antibacterial activity against methicillin resistant Staphylococcus aureus NRS 193 assessed as bacterial growth inhibition incubated for 18 to 24 hrs by broth microdilution method; type: functional; settings: time 18-24 hrs; how it was run: as §2
Staphylococcus aureus [5] = assay: Synergistic antibacterial activity against Staphylococcus aureus ATCC 29213 assessed as fractional inhibitory concentration index incubated for 24 hrs in the presence of minocycline by checkerboard assay; type: functional; how it was run: as §3
Klebsiella pneumoniae = assay: Antibacterial activity against Klebsiella pneumoniae BAA 1705 assessed as bacterial growth inhibition incubated for 18 to 24 hrs by broth microdilution method; type: functional; settings: time 18-24 hrs; how it was run: as §1
Staphylococcus aureus [6] = assay: Antibacterial activity against methicillin resistant Staphylococcus aureus NRS 186 assessed as bacterial growth inhibition incubated for 18 to 24 hrs by broth microdilution method; type: functional; settings: time 18-24 hrs; how it was run: as §2
Staphylococcus aureus [7] = assay: Antibacterial activity against methicillin resistant Staphylococcus aureus NRS 192 assessed as bacterial growth inhibition incubated for 18 to 24 hrs by broth microdilution method; type: functional; settings: time 18-24 hrs; how it was run: as §2
Staphylococcus aureus [8] = assay: Synergistic antibacterial activity against Staphylococcus aureus ATCC 29213 assessed as bacterial growth inhibition incubated for 24 hrs in presence of ceftazidime by checkerboard assay; type: functional
How it was run: (§4)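 Checkerboard in 96-well plates: two-fold serial dilutions, one agent along abscissa, partner antibiotic along ordinate. Wells received ~10⁵ CFU/mL S. aureus ATCC 29213 in MHBII. Incubation 37 °C, 24 h. ΣFIC = FIC A + FIC B, each FIC being combination MIC divided by MIC alone.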

Staphylococcus aureus [9] = assay: Synergistic antibacterial activity against Staphylococcus aureus ATCC 29213 assessed as fractional inhibitory concentration index incubated for 24 hrs in the presence of meropenem by checkerboard assay; type: functional; how it was run: as §3
Staphylococcus aureus [10] = assay: Synergistic antibacterial activity against Staphylococcus aureus ATCC 29213 assessed as bacterial growth inhibition incubated for 24 hrs in presence of rifampicin by checkerboard assay; type: functional; how it was run: as §4
Vero = assay: Cytotoxicity against African green monkey Vero cells assessed as cell viability incubated for 72 hrs by MTT assay; type: toxicity, cell-based; settings: chlorocebus sabaeus
How it was run: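 MTT assay on Vero cells, ~10^3 cells/well, 37 °C, 5% CO2. Compound was added at 24 h (100-12.5 μg/mL) for 72 h, then MTT for 4 h at 37 °C. Formazan was dissolved in DMSO and read at 540 nm. CC50 was the lowest concentration giving 50% viability loss. Doxorubicin positive control; triplicate.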

Staphylococcus aureus [11] = assay: Antibacterial activity against vancomycin resistant Staphylococcus aureus […] 4 assessed as bacterial growth inhibition incubated for 18 to 24 hrs by broth microdilution method; type: functional; settings: time 18-24 hrs; how it was run: as §2
Staphylococcus aureus [12] = assay: Synergistic antibacterial activity against Staphylococcus aureus ATCC 29213 assessed as bacterial growth inhibition incubated for 24 hrs in presence of levofloxacin by checkerboard assay; type: functional; how it was run: as §4
Staphylococcus aureus [13] = assay: Synergistic antibacterial activity against Staphylococcus aureus ATCC 29213 assessed as bacterial growth inhibition incubated for 24 hrs in presence of vancomycin by checkerboard assay; type: functional; how it was run: as §4
Acinetobacter baumannii = assay: Antibacterial activity against Acinetobacter baumannii BAA-1605 assessed as bacterial growth inhibition incubated for 18 to 24 hrs by broth microdilution method; type: functional; settings: time 18-24 hrs; how it was run: as §1
Staphylococcus aureus [14] = assay: Synergistic antibacterial activity against Staphylococcus aureus ATCC 29213 assessed as bacterial growth inhibition incubated for 24 hrs in presence of linezolid by checkerboard assay; type: functional; how it was run: as §4
Staphylococcus aureus [15] = assay: Synergistic antibacterial activity against Staphylococcus aureus ATCC 29213 assessed as fractional inhibitory concentration index incubated for 24 hrs in the presence of gentamycin by checkerboard assay; type: functional; how it was run: as §3
Staphylococcus aureus [16] = assay: Antibacterial activity against methicillin resistant Staphylococcus aureus NRS 129 assessed as bacterial growth inhibition incubated for 18 to 24 hrs by broth microdilution method; type: functional; settings: time 18-24 hrs; how it was run: as §2
Staphylococcus aureus [17] = assay: Synergistic antibacterial activity against Staphylococcus aureus ATCC 29213 assessed as bacterial growth inhibition incubated for 24 hrs in presence of gentamycin by checkerboard assay; type: functional; how it was run: as §4
Staphylococcus aureus [18] = assay: Antibacterial activity against methicillin resistant Staphylococcus aureus NRS 119 assessed as bacterial growth inhibition incubated for 18 to 24 hrs by broth microdilution method; type: functional; settings: time 18-24 hrs; how it was run: as §2
Staphylococcus aureus [19] = assay: Antibacterial activity against methicillin sensitive Staphylococcus aureus ATCC 29213 assessed as bacterial growth inhibition incubated for 18 to 24 hrs by broth microdilution method; type: functional; settings: time 18-24 hrs; how it was run: as §2
Staphylococcus aureus [20] = assay: Antibacterial activity against methicillin resistant Staphylococcus aureus NRS 194 assessed as bacterial growth inhibition incubated for 18 to 24 hrs by broth microdilution method; type: functional; settings: time 18-24 hrs; how it was run: as §2
Staphylococcus aureus [21] = assay: Synergistic antibacterial activity against Staphylococcus aureus ATCC 29213 assessed as fractional inhibitory concentration index incubated for 24 hrs in the presence of linezolid by checkerboard assay; type: functional; how it was run: as §3
Staphylococcus aureus [22] = assay: Synergistic antibacterial activity against Staphylococcus aureus ATCC 29213 assessed as fractional inhibitory concentration index incubated for 24 hrs in the presence of levofloxacin by checkerboard assay; type: functional; how it was run: as §3
Staphylococcus aureus [23] = assay: Synergistic antibacterial activity against Staphylococcus aureus ATCC 29213 assessed as bacterial growth inhibition incubated for 24 hrs in presence of minocycline by checkerboard assay; type: functional; how it was run: as §4
Escherichia coli = assay: Antibacterial activity against Escherichia coli ATCC 25922 assessed as bacterial growth inhibition incubated for 18 to 24 hrs by broth microdilution method; type: functional; settings: time 18-24 hrs; how it was run: as §1
Staphylococcus aureus [24] = assay: Synergistic antibacterial activity against Staphylococcus aureus ATCC 29213 assessed as fractional inhibitory concentration index incubated for 24 hrs in the presence of ceftazidime by checkerboard assay; type: functional; how it was run: as §3
[25] = Selectivity ratio of CC50 for African green monkey Vero cells to MIC against Staphylococcus aureus ATCC 29213; type: toxicity, cell-based
Staphylococcus aureus [26] = assay: Synergistic antibacterial activity against Staphylococcus aureus ATCC 29213 assessed as bacterial growth inhibition incubated for 24 hrs in presence of daptomycin by checkerboard assay; type: functional; how it was run: as §4
Staphylococcus aureus [27] = assay: Antibacterial activity against methicillin resistant Staphylococcus aureus NRS 191 assessed as bacterial growth inhibition incubated for 18 to 24 hrs by broth microdilution method; type: functional; settings: time 18-24 hrs; how it was run: as §2
Staphylococcus aureus [28] = assay: Synergistic antibacterial activity against Staphylococcus aureus ATCC 29213 assessed as bacterial growth inhibition incubated for 24 hrs in presence of meropenem by checkerboard assay; type: functional; how it was run: as §4
Staphylococcus aureus [29] = assay: Antibacterial activity against Staphylococcus aureus ATCC 29213 assessed as bacterial growth inhibition incubated for 18 to 24 hrs by broth microdilution method; type: functional; settings: Staphylococcus aureus, ATCC 29213; time 18-24 hrs; read-out: MIC; how it was run: as §1
Staphylococcus aureus [30] = assay: Antibacterial activity against methicillin resistant Staphylococcus aureus NRS 198 assessed as bacterial growth inhibition incubated for 18 to 24 hrs by broth microdilution method; type: functional; settings: time 18-24 hrs; how it was run: as §2
Staphylococcus aureus [31] = assay: Synergistic antibacterial activity against Staphylococcus aureus ATCC 29213 assessed as fractional inhibitory concentration index incubated for 24 hrs in the presence of vancomycin by checkerboard assay; type: functional; how it was run: as §3
Staphylococcus aureus [32] = assay: Synergistic antibacterial activity against Staphylococcus aureus ATCC 29213 assessed as fractional inhibitory concentration index incubated for 24 hrs in the presence of rifampicin by checkerboard assay; type: functional; how it was run: as §3

CCN1C(=O)[C@@]2(CN(C)C3(c4cc(Br)ccc4-n4c3nc3ccccc3c4=O)C2(C#N)C#N)c2ccccc21 (stereo partly drawn)
Activity (Staphylococcus aureus [1]): Dose-Dependent Effect
Activity (Staphylococcus aureus [1]; record 2): ~2.7 log10CFU/ml
MIC (Pseudomonas aeruginosa): > 64 µg/mL
MIC (Staphylococcus aureus [2]): 0.25 µg/mL (≈ 0.433 µM)
FIC (Staphylococcus aureus [3]): 2
MIC (Staphylococcus aureus [4]): 0.25 µg/mL (≈ 0.433 µM)
FIC (Staphylococcus aureus [5]): 2
MIC (Klebsiella pneumoniae): > 64 µg/mL
MIC (Staphylococcus aureus [6]): 0.25 µg/mL (≈ 0.433 µM)
MIC (Staphylococcus aureus [7]): 0.125 µg/mL (≈ 0.216 µM)
MIC (Staphylococcus aureus [8]): 0.25 µg/mL
FIC (Staphylococcus aureus [9]): 2
MIC (Staphylococcus aureus [10]): 0.25 µg/mL
Activity (Vero): Non-Toxic
MIC (Staphylococcus aureus [11]): 0.5 µg/mL (≈ 0.866 µM)
MIC (Staphylococcus aureus [12]): 0.25 µg/mL
MIC (Staphylococcus aureus [13]): 0.25 µg/mL
MIC (Acinetobacter baumannii): > 64 µg/mL
MIC (Staphylococcus aureus [14]): 0.25 µg/mL
FIC (Staphylococcus aureus [15]): 2
MIC (Staphylococcus aureus [16]): 0.125 µg/mL (≈ 0.216 µM)
MIC (Staphylococcus aureus [17]): 0.25 µg/mL
MIC (Staphylococcus aureus [18]): 0.125 µg/mL (≈ 0.216 µM)
MIC (Staphylococcus aureus [19]): 0.125 µg/mL (≈ 0.216 µM)
MIC (Staphylococcus aureus [20]): 0.5 µg/mL (≈ 0.866 µM)
FIC (Staphylococcus aureus [21]): 2
FIC (Staphylococcus aureus [22]): 2
MIC (Staphylococcus aureus [23]): 0.25 µg/mL
MIC (Escherichia coli): > 64 µg/mL
FIC (Staphylococcus aureus [24]): 2
selectivity ratio [25]: 40
MIC (Staphylococcus aureus [26]): 0.25 µg/mL
MIC (Staphylococcus aureus [27]): 0.063 µg/mL (≈ 0.109 µM)
MIC (Staphylococcus aureus [28]): 0.25 µg/mL
MIC (Staphylococcus aureus [29]): 0.125 µg/mL (≈ 0.216 µM)
MIC (Staphylococcus aureus [30]): 0.125 µg/mL (≈ 0.216 µM)
FIC (Staphylococcus aureus [31]): 2
FIC (Staphylococcus aureus [32]): 2
